pIC50: −log10 of the molar value. Activity calls are given as the source filed them. The calls are words filed in the database; no cut-off is given here.
Legend:
[1] = Inhibition of alpha-glucosidase at 100 uM after 3 mins
Procedure, shortened: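 α-Glucosidase (0.1 mg/mL, purified) was assayed in 67 mM sodium phosphate pH 6.8 with 1.0 mg/mL glutathione. The reaction was started with 3.0 mg/mL pNPG and followed at 405 nm every 30 s for 3 min.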

[2] = Inhibition of glycogen phosphorylase assessed as […] phosphate release at 100 uM after 30 mins
Procedure, shortened: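 Glycogen phosphorylase was incubated with glycogen, glucose-1-phosphate, NaF and 5′-AMP for 30 min at 37 °C. The reaction was stopped with 10% TCA and 0.1 M sodium acetate. Samples were held overnight at 4 °C, then released Pi was measured.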

[3] = target: T1, Glucose-6-phosphatase catalytic subunit 1 (Homo sapiens) (UniProt P35575); test: Inhibition of glucose-6-phosphatase assessed as inositol phosphate release at 100 uM after 30 mins; conditions: in the assay text read “inorganic phosphate” for “inositol phosphate”
T1 sequence (whole entry): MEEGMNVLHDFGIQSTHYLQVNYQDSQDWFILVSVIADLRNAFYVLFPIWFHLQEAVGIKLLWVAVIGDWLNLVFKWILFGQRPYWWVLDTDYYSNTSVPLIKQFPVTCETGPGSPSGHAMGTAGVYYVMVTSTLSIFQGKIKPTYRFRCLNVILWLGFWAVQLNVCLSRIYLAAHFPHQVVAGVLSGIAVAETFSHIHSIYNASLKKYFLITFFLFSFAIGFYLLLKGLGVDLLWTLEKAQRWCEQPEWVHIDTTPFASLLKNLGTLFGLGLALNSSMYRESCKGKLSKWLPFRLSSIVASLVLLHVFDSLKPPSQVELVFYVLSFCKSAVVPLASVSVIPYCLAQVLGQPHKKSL
Procedure, shortened: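 Glucose-6-phosphatase was assayed in 0.3 M citrate pH 6.0 with 28 mM EDTA, 14 mM NaF, 200 mM glucose-6-phosphate and enzyme protein. After 30 min at 37 °C the reaction was stopped with 10% TCA. Activity was expressed as µmol Pi released per min per mg protein.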

[4] = tested on: Rattus norvegicus; test: Antihyperglycemic activity in Charles Foster-Wistar albino rat sucrose loaded model assessed as decrease of blood glucose level at 100 mg/kg, po administered 30 mins before glucose challenge measured up to 120 mins by glucometer; format: functional; parameters: scale not given: the % may be the effect or the level left; conditions: in the assay text read “Sprague-Dawley” for “Charles Foster-Wistar”
Procedure, shortened: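 Sprague–Dawley male rats with blood glucose 60–80 mg/dl, 5–6 per group, received 100 mg/kg orally as a suspension in 1.0% gum acacia; controls received vehicle. Sucrose 10.0 g/kg was given orally 30 min later. Glucose was read by glucometer at 30, 60, 90 and 120 min. Food was withheld. Percent activity came from AUC versus control.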

[5] = target: Dipeptidyl peptidase 4 (Homo sapiens) (UniProt P27487); test: Inhibition of DPP4 at 100 uM after 15 mins by spectrofluorimeter
Procedure, shortened: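 DPP-IV activity was measured at 37 °C as Gly-Pro-AMC (30 µM) cleavage in Tris–HCl pH 7.4 with test compound. Fluorescence was read at excitation 355 nm and emission 460 nm. The initial rate was taken over the first 15 min.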

[6] = target: T2, Tyrosine-protein phosphatase non-receptor type 1 (Homo sapiens) (UniProt P18031); test: Inhibition of PTP1B assessed as p-nitrophenolate ion production at 100 uM pretreated for 10 mins measured after 30 mins
T2 sequence (whole entry): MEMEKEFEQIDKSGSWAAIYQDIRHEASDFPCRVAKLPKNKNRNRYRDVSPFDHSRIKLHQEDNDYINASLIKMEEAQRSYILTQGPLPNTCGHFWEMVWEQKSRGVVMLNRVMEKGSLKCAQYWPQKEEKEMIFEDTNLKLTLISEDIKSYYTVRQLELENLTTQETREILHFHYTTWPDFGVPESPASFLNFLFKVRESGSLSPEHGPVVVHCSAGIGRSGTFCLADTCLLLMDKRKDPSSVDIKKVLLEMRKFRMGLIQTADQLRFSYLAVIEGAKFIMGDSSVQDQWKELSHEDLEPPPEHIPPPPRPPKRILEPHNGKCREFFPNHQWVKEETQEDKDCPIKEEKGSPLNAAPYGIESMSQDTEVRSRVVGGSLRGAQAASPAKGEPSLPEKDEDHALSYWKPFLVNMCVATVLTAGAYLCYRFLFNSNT
Procedure, shortened: (§1)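 PTP1B was preincubated 10 min with compound, with and without 0.01% Triton X-100. Substrate was 10 mM pNPP in 50 mM HEPES pH 7.0 with 1 mM DTT and 2 mM EDTA. After 30 min at 37 °C the reaction was stopped with 0.1 N NaOH and A410 was read. Product was calculated with ε 1.78×10⁴ M⁻¹cm⁻¹. Sodium orthovanadate served as standard. IC50 came from dose–response curves.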

[7] = target: T3, Tyrosine-protein phosphatase non-receptor type 1 (Homo sapiens, UniProt P18031); test: Inhibition of PTP1B assessed as p-nitrophenolate ion production pretreated for 10 mins measured after 30 mins; procedure, shortened: as §1
T3 sequence (P18031 whole entry): T2 sequence (whole entry)

[8] = tested on: Rattus norvegicus; test: Antihyperglycemic activity in Sprague-Dawley albino rat streptozotocin-induced beta-cell damaged diabetic model assessed as decrease of blood glucose level at 100 mg/kg, po administered 30 mins before glucose challenge measured after 5 hrs by glucometer; format: functional; parameters: scale not given: the % may be the effect or the level left
Procedure, shortened: (§2)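 Rats were made diabetic with streptozotocin 60 mg/kg ip in 100 mM citrate pH 4.5 after an overnight fast. Animals with glucose 144–270 mg/dl at 48 h were used, 5–6 per group. Compounds were given 100 mg/kg orally in 1.0% gum acacia. Sucrose 2.5 g/kg followed 30 min later. Glucose was read by glucostrips up to 300 min and at 24 h. Non-responders were excluded. Percent activity came from AUC versus control.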

[9] = tested on: Rattus norvegicus; test: Antihyperglycemic activity in Sprague-Dawley albino rat streptozotocin-induced beta-cell damaged diabetic model assessed as decrease of blood glucose level at 100 mg/kg, po administered 30 mins before glucose challenge measured after 24 hrs by glucometer; format: functional; parameters: scale not given: the % may be the effect or the level left; procedure, shortened: as §2

Sequence of Dipeptidyl peptidase 4 (Homo sapiens) (P27487 whole entry, looked up): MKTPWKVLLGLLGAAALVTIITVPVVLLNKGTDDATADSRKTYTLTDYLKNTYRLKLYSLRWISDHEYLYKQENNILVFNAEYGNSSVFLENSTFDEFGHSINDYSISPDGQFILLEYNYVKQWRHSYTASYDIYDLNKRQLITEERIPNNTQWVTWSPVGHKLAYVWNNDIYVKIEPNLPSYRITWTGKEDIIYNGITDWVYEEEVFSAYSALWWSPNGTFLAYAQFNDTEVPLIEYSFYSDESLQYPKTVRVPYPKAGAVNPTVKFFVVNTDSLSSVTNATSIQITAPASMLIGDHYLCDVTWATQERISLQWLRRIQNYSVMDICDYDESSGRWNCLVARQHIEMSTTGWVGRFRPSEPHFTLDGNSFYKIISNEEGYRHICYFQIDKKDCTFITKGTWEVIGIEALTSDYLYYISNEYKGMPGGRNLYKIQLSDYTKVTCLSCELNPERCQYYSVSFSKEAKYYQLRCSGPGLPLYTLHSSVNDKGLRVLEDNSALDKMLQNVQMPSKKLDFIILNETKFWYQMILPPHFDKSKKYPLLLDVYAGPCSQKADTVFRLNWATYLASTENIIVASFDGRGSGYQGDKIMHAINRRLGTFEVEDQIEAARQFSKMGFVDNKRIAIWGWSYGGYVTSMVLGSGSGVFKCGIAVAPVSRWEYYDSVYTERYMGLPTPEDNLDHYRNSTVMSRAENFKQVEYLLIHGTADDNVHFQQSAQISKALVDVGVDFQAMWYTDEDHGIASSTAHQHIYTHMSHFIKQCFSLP

Row | Molecule | inhibition [1] | inhibition [2] | inhibition [3] | Activity [4] | inhibition [5] | inhibition [6] | pIC50 [7] | Activity [8] | Activity [9] | Activity ([4]; Sprague-Dawley albino)
1 | Cc1ccc(C2=CC(c3ccccc3)C3=C(CC(C)(C)CC3=O)N2)cc1 (stereo unspecified) | inactive | 31.7% | inactive | 11.4% | inactive | 62.3% | 4.71 |  |  | 
2 | CC1(C)CC(=O)C2=C(C1)NC(C(=O)O)=CC2c1ccc(F)cc1 (stereo unspecified) | 1.4% | 46.6% | 16.8% | 38.7% | inactive | 27% |  | 27.8% | 23.6% | 
3 | CCOC(=O)C1(O)CC(c2ccc(Cl)cc2)C2=C(CC(C)(C)CC2=O)O1 (stereo unspecified) | inactive | 7.6% | inactive |  | inactive | 16.5% |  |  |  | inactive
4 | CCOC(=O)C1(O)CC(c2ccc(OC)cc2)C2=C(CC(C)(C)CC2=O)O1 (stereo unspecified) | inactive | inactive | inactive |  | inactive | 13.6% |  |  |  | inactive
5 | COc1ccc(-c2cc(-c3ccccc3)nc3c2C(=O)CC(C)(C)C3)cc1 | inactive | 31.1% | inactive |  | 22% | 9.1% |  |  |  | inactive
6 | CCOC(=O)C1=CC(c2ccc(F)cc2)C2=C(CC(C)(C)CC2=O)N1 (stereo unspecified) | 15.8% | 61.2% | inactive | 35.9% | 9.8% | 87.2% | 5.33 | 24.8% | 23.4% | 
7 | COc1ccc(C2C=C(c3ccccc3)NC3=C2C(=O)CC(C)(C)C3)cc1 (stereo unspecified) | inactive | inactive | inactive | 17.8% | 8.6% | 71.8% | 4.84 | 8.8% | 10.9% | 
8 | CCOC(=O)C1=CC(c2ccc(Br)cc2)C2=C(CC(C)(C)CC2=O)N1 (stereo unspecified) | inactive | 49.3% | inactive | 11.4% | inactive | 65.6% | 4.78 |  |  | 
9 | CCOC(=O)C1(O)CC(c2ccc(Br)cc2)C2=C(CC(C)(C)CC2=O)O1 (stereo unspecified) | inactive | 12.3% | inactive |  | inactive | 4.7% |  |  |  | inactive
10 | O=C1CCCC2=C1C(c1ccccc1)C=C(c1ccccc1)N2 (stereo unspecified) | inactive | 21.8% | inactive | 19.7% | inactive | 51.2% |  | 15.1% | 13.8% | 
11 | CN(C)C(=N)NC(=N)N [METFORMIN] |  |  |  | 13.5% |  |  |  | 18% | 20.2% | 
12 | CC1(C)CC(=O)c2c(-c3ccc(F)cc3)cc(-c3ccccc3)nc2C1 | inactive | 20.3% | 11.1% |  | 13.1% | 7.9% |  |  |  | inactive
13 | CCOC(=O)C1=CC(c2ccc(Cl)cc2)C2=C(CC(C)(C)CC2=O)N1 (stereo unspecified) | inactive | 56.7% | 11.3% | 11.4% | 12.5% | 53.8% |  |  |  | 
14 | CC1(C)CC(=O)c2c(-c3ccc(Cl)cc3)cc(-c3ccccc3)nc2C1 | inactive | 13.8% | 11.3% |  | 29.4% | 18.6% |  |  |  | inactive
15 | Cc1ccc(C2=CC(c3ccccc3)C3=C(CCCC3=O)N2)cc1 (stereo unspecified) | 8.3% | inactive | 27.7% | 13.4% | 18.8% | 33.3% |  |  |  | 
16 | CC1(C)CC(=O)C2=C(C1)NC(c1ccccc1)=CC2c1c[nH]c2ccccc12 (stereo unspecified) | inactive | 39.7% | 26.7% | 17.3% | inactive | 54.5% |  | 8.1% | 13.2% | 
17 | COc1ccc(C2=CC(c3ccccc3)C3=C(CC(C)(C)CC3=O)N2)cc1 (stereo unspecified) | 22.4% | 18.4% | 8.34% | 17.3% | inactive | 53.4% |  | 11.9% | 11.7% | 
18 | CC1(C)CC(=O)C2=C(C1)NC(c1ccccc1)=CC2c1ccc([N+](=O)[O-])cc1 (stereo unspecified) | 22.4% | inactive | inactive | 14.1% | inactive | 84.7% | 5.21 |  |  | 
19 | CCOC(=O)C1=CC(c2ccc(OC)cc2)C2=C(CC(C)(C)CC2=O)N1 (stereo unspecified) | inactive | 40.4% | 23.8% | 12.9% | 16.5% | 66.7% |  |  |  | 
20 | CC1(C)CC(=O)C2=C(C1)NC(c1ccccc1)=CC2c1ccco1 (stereo unspecified) | inactive | 18.9% | 11.4% | 14.6% | 18.6% | 82.5% | 5.11 |  |  | 
21 | COc1ccc(Cl)cc1C(=O)NCCc1ccc(S(=O)(=O)NC(=O)NC2CCCCC2)cc1 [GLYBURIDE] |  |  |  | 32.5% |  |  |  | 25.6% | 28.4% | 
22 | CCOC(=O)C1(O)CC(c2ccccc2)C2=C(CC(C)(C)CC2=O)O1 (stereo unspecified) | inactive | inactive | inactive |  | inactive | 21.3% |  |  |  | inactive
23 | COc1ccc(C2C=C(c3ccccc3)NC3=C2C(=O)CCC3)cc1 (stereo unspecified) | 7.3% | 13.8% | 17.3% | 29.6% | inactive | 56.8% |  | 17.5% | 19.4% | 
24 | SODIUM ORTHOVANAD |  |  |  |  | 57.8% |  |  |  |  | 
25 | CCOC(=O)C1=CC(c2ccccc2)C2=C(CC(C)(C)CC2=O)N1 (stereo unspecified) | inactive | 49.5% | inactive | 16.6% | inactive | 43.3% |  | 7.1% | 11.3% | 

— ChEMBL document CHEMBL1165941, “Design and synthesis of 2,4-disubstituted polyhydroquinolines as prospective antihyperglycemic and lipid modulating agents” (Bioorg Med Chem, 2010)
